In brackets after ≈: the same amount, converted by molar mass.
Key:
[1] = Percentage binding to neuronal NACHR at 10 uM
Method in brief: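 Single-concentration screen within a panel of 54 receptors and ion channels, measuring binding or interaction at each target.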

[2] = target: Glycogen synthase kinase-3 beta (Homo sapiens) (UniProt P49841); test: Inhibition of GSK3-beta at 10 uM
[3] = target: Sodium-dependent dopamine transporter (Homo sapiens) (UniProt Q01959); test: Activity against dopamine uptake at 10 uM
[4] = target: 3',5'-cyclic-AMP phosphodiesterase 4C (Homo sapiens, UniProt Q08493); test: Inhibitory activity against PDE4C by scintillation proximity assay
Method in brief: (§1)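 Scintillation proximity assay for phosphodiesterase inhibition. Enzyme is used at a concentration within the linear range, and its KM was measured. Final substrate concentration is 1 µM, below one-third of KM, so IC50 approximates Ki. Results are means of n experiments with standard deviation.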

[5] = target: Serine/threonine-protein kinase Nek2 (Homo sapiens) (UniProt P51955); test: Inhibition of NEK2 at 10 uM
[6] = target: 5-hydroxytryptamine receptor 1A (Homo sapiens) (UniProt P08908); test: Percentage binding to serotonin 5HT1A at 10 uM
[7] = target: Muscarinic acetylcholine receptor M4 (Homo sapiens) (UniProt P08173); test: Percentage binding to muscarinic M4 at 10 uM
[8] = target: 3',5'-cyclic-AMP phosphodiesterase 4D (Homo sapiens, UniProt Q08499); test: Inhibitory activity against PDE4D by scintillation proximity assay; method in brief: as §1
[9] = Apical Caco-2 cell membrane permeability; type: ADME, cell-based; conditions: human
[10] = target: Ribosomal protein S6 kinase alpha-1 (Homo sapiens) (UniProt Q15418); test: Inhibition of RSK1 at 10 uM
[11] = target: Type-1 angiotensin II receptor (Homo sapiens) (UniProt P30556); test: Percentage binding to angiotensin II type1 receptor at 10 uM
[12] = target: Acetylcholine receptor; alpha1/beta1/delta/gamma (Homo sapiens) (UniProt P02708+P07510+P11230+Q07001); test: Percentage binding to muscle NACHR at 10 uM; type: tissue-based; conditions: Muscle tissue
[13] = target: B2 bradykinin receptor (Homo sapiens) (UniProt P30411); test: Percentage binding to bradykinin B2 at 10 uM
[14] = target: Beta-2 adrenergic receptor (Homo sapiens) (UniProt P07550); test: Percentage binding to adrenergic beta-2 receptor at 10 uM
[15] = Turbidimetric solubility at pH 7; type: ADME, organism-based, Homo sapiens
[16] = target: Voltage-dependent N-type calcium channel subunit alpha-1B (Homo sapiens) (UniProt Q00975); test: Percentage binding to Ca2+ channel N at 10 uM
[17] = target: Casein kinase II (Homo sapiens) (UniProt P67870+P68400+P19784); test: Inhibition of CK2 at 10 uM; type: protein-complex assay
[18] = target: Glutamate [NMDA] receptor (Homo sapiens) (UniProt Q05586+Q12879+Q13224+O15399+O60391+Q14957+Q8TCU5); test: Percentage binding to NMDA at 10 uM; type: protein-complex assay
[19] = target: 5-hydroxytryptamine receptor 2A (Homo sapiens) (UniProt P28223); test: Percentage binding to serotonin 5HT2A at 10 uM
[20] = target: Glutamate receptor ionotropic AMPA (Homo sapiens) (UniProt P48058+P42263+P42262+P42261); test: Percentage binding to AMPA at 10 uM; type: protein-complex assay
[21] = target: 3',5'-cyclic-AMP phosphodiesterase 4B (Homo sapiens, UniProt Q07343); test: Inhibitory activity against PDE4B by scintillation proximity assay
Method in brief: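 Phosphodiesterase inhibition run as a scintillation proximity assay, with enzyme at a concentration in the linear range. Final substrate was 1 µM, below one-third of the enzyme K_M, so that IC50 approximates Ki. Values are means of n experiments with standard deviation.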

[22] = Half life in rat; type: ADME, organism-based; conditions: Sprague-Dawley, in vivo
Method in brief: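 Sprague–Dawley rats were dosed intravenously at 1 mg/kg in EtOH:PEG 400:H2O (1:4:5) and orally at 30 mg/kg in 0.5% methylcellulose.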

[23] = target: Voltage-gated L-type calcium channel (Homo sapiens, UniProt Q13936+Q13698+Q01668+O60840); test: Percentage binding to Ca2+ channel L at 10 uM; type: protein assay
[24] = target: Adenosine receptor A3 (Homo sapiens) (UniProt P0DMS8); test: Percentage binding to adenosine A3 receptor at 10 uM
[25] = target: Vasopressin V1 receptor (Homo sapiens) (UniProt P37288+P47901); test: Percentage binding to vasopressin V1 at 10 uM; type: protein assay
Chain of Vasopressin V1 receptor (Homo sapiens) (P37288 whole entry, looked up): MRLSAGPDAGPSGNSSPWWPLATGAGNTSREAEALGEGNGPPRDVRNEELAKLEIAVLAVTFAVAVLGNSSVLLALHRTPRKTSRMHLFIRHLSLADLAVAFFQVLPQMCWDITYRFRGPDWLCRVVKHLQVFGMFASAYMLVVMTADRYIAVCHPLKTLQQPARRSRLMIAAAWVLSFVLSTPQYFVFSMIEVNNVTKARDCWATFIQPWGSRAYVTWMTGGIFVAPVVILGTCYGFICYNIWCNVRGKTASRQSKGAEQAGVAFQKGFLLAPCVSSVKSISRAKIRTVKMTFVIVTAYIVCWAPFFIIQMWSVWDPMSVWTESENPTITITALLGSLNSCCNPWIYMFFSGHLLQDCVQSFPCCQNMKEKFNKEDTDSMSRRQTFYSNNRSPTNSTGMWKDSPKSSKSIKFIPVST
Chain of Vasopressin V1 receptor (Homo sapiens) (P47901 whole entry, looked up): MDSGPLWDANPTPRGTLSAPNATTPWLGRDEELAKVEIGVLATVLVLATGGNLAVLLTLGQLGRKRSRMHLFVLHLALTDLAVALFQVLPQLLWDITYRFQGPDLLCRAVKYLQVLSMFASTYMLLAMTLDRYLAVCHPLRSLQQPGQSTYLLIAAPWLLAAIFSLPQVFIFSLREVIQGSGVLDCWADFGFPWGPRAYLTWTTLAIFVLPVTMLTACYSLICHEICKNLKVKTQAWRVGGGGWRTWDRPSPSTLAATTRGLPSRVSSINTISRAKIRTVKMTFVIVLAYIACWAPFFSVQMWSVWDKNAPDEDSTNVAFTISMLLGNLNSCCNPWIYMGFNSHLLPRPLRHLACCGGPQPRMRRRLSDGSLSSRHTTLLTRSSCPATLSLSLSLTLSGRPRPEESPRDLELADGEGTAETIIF

Chain of B2 bradykinin receptor (Homo sapiens) (P30411 whole entry): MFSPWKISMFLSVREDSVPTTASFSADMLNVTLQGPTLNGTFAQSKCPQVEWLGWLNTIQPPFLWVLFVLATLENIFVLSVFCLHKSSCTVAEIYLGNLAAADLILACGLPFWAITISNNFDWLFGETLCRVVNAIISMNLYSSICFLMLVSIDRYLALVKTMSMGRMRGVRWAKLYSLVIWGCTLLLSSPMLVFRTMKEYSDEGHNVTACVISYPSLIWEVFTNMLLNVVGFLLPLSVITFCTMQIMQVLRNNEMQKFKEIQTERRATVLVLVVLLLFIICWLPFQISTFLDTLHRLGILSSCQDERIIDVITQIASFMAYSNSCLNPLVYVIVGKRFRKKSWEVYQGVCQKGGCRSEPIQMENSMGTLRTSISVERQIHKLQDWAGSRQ
Chain of 3',5'-cyclic-AMP phosphodiesterase 4B (Q07343 whole entry): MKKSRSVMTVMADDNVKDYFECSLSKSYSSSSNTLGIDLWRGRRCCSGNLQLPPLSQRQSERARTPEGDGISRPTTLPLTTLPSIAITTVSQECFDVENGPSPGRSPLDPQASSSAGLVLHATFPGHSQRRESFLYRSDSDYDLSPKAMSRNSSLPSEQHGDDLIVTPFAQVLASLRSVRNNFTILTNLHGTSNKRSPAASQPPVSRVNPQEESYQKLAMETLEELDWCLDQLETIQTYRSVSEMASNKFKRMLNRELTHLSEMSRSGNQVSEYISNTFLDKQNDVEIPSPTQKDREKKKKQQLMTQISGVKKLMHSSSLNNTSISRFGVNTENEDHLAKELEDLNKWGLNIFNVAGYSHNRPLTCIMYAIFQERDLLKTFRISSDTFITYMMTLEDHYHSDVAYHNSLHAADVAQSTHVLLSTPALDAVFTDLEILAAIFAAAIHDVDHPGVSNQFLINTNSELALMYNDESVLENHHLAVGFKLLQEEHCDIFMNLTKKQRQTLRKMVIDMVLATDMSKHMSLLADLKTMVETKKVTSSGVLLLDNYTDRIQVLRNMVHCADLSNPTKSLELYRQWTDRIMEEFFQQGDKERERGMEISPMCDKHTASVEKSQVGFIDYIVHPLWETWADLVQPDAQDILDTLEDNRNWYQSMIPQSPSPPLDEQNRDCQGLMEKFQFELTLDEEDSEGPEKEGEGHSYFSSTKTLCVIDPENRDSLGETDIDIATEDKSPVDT
Chain of Sodium-dependent dopamine transporter (Homo sapiens) (Q01959 whole entry): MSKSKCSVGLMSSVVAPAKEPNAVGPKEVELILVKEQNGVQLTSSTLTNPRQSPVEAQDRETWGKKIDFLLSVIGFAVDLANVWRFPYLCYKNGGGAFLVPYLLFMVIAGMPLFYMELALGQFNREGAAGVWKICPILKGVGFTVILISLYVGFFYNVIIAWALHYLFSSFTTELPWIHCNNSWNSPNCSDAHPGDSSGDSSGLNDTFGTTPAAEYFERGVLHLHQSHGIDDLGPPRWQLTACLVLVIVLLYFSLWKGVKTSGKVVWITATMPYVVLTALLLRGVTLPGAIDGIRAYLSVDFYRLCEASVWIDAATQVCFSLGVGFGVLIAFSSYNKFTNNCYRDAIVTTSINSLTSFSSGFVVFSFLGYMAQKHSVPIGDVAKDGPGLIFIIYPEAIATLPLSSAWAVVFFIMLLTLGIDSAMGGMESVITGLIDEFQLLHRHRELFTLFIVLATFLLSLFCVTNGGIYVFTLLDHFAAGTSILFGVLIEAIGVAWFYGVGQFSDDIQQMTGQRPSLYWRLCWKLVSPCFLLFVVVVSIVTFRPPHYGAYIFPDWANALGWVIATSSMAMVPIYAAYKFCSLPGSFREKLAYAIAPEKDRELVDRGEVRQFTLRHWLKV
Chain of Ribosomal protein S6 kinase alpha-1 (Homo sapiens) (Q15418 whole entry): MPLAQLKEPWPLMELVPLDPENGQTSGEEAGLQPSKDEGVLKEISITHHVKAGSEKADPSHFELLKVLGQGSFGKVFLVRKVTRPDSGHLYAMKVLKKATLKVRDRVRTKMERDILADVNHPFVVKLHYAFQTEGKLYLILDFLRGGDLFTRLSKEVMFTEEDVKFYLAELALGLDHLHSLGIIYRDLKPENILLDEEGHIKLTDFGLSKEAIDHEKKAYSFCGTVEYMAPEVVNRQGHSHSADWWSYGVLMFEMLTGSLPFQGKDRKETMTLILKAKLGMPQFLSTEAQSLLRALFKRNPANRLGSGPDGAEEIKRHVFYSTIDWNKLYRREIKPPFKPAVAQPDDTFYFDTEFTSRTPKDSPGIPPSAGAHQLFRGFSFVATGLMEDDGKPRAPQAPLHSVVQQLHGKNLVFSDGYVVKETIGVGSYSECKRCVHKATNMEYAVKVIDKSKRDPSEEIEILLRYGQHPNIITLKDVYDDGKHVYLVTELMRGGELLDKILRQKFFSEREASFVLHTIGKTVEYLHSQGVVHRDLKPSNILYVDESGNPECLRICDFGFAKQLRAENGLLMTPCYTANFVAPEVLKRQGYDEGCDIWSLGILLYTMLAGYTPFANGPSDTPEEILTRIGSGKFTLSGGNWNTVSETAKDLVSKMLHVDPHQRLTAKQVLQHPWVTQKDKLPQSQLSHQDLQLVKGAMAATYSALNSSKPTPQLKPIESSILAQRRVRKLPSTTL
Chain of Serine/threonine-protein kinase Nek2 (Homo sapiens) (P51955 whole entry): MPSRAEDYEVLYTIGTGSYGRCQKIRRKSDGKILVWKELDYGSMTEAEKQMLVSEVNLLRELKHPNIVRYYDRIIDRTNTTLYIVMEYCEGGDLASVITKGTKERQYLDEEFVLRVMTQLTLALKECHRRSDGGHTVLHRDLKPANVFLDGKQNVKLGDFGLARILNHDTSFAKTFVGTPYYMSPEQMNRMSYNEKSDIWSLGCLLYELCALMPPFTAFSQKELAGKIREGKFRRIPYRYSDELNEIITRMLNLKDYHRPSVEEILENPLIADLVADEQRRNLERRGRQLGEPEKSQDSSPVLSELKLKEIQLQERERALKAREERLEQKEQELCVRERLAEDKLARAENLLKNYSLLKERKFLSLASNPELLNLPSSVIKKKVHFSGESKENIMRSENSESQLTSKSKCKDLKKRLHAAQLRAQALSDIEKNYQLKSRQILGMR
Chain of 3',5'-cyclic-AMP phosphodiesterase 4D (Q08499 whole entry): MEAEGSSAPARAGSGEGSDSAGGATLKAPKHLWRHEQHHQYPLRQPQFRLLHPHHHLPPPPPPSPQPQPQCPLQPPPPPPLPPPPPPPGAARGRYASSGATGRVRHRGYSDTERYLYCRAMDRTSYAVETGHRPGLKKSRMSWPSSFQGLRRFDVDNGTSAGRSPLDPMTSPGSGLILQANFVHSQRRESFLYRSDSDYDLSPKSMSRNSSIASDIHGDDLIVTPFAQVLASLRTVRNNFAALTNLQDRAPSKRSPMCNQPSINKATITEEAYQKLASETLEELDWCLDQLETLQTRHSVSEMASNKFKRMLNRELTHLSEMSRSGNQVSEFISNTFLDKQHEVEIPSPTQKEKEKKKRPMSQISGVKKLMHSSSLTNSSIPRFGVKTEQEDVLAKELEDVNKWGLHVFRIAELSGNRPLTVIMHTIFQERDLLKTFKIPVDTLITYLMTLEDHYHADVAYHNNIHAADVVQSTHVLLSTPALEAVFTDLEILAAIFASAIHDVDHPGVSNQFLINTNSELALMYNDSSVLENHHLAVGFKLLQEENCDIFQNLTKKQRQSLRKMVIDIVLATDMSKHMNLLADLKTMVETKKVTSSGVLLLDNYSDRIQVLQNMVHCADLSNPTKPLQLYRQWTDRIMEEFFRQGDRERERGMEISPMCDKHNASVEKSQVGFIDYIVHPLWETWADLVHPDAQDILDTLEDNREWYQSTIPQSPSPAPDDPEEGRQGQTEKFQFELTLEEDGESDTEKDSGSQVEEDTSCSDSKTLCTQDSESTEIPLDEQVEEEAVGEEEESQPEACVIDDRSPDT
Chain of 5-hydroxytryptamine receptor 1A (Homo sapiens) (P08908 whole entry): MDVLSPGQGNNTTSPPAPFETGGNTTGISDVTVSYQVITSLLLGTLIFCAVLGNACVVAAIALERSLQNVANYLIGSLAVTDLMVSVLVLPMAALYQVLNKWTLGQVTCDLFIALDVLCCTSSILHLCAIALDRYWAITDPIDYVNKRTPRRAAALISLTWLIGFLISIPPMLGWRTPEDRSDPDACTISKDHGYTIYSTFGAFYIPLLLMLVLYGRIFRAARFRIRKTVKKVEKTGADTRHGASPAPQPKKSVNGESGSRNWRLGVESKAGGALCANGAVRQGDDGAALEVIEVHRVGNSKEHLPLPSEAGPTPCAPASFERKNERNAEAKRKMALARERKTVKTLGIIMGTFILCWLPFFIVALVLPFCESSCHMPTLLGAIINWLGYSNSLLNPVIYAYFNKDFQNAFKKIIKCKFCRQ

`CN1C(=O)C(C(=O)Nc2nncs2)c2cc3occc3cc21` (stereo not given) gave an Activity [1] of 7%, an inhibition [2] of 16% and an Activity [3] of 11%. The IC50 [4] was > 16 µM, the inhibition [5] was 0% and the Activity [6] was 23%. The Activity [7] was 1%, the IC50 [8] was > 16 µM and the Papp [9] was 5 ×10⁻⁶ cm/s. The inhibition [10] was 1%, the Activity [11] was 11% and the Activity [12] was 0%. For the same compound, the Activity [13] was 5%, the Activity [14] was 12% and the solubility kinetic [15] was 55 µg/mL (≈ 175 µM). For the same compound, the Activity [16] was 0%, the inhibition [17] was 32% and the Activity [18] was 7%. The Activity [19] was 15%, the Activity [20] was 20% and the IC50 [21] was > 16 µM. It also gave a half-life [22] of 1.6 h, an Activity [23] of 0% and an Activity [24] of 35%. The Activity [25] was 5%.

Source: ChEMBL document CHEMBL1147762, “A new chemical tool for exploring the physiological function of the PDE2 isozyme” (Bioorg Med Chem Lett, 2006)
